Assay [1] deals with MCF7. Put plainly: Downregulation of p53 expression in human MCF7 cells at 6 to 12 uM measured after 24 hrs by immunoblot analysis. The assay is classed as functional, cell-based. The conditions noted are these: dose 6-12 µM. The method in brief:
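24 h exposure to 6 or 12 μM, DMSO control. Lysis in Tris pH 8.0/NaCl/glycerol/NP-40/EDTA buffer with protease inhibitors. 20 µg (MDA-MB-231, MDA-MB-468) or 50 µg (MCF-7) of lysate run on 4-12% SDS-PAGE. Blot probed with p53 DO-1, GAPDH used for reprobe/loading. Triplicate experiments.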

Assay [2] deals with MDA-MB-468. The assay is described as follows: Cell cycle arrest in human MDA-MB-468 cells expressing p53 R273H mutant assessed as accumulation of cells at G1 phase at 6 uM measured after 24 hrs by PI staining based flow cytometry (reference value: 30.6%). The assay is classed as functional. On the technique in general: In flow cytometry, cells or beads pass a laser one at a time.

For assay [3], the system named is MCF7. Put plainly: Cell cycle arrest in human MCF7 cells expressing wild type p53 assessed as accumulation of cells at G2/M phase at 6 uM measured after 24 hrs by PI staining based flow cytometry (reference value: 21.3%). The class given is functional.
Assay [4] deals with Cellular tumor antigen p53 (Homo sapiens), P04637 [R280K]. Put plainly: Reactivation of transactivation function to p53 R280K mutant in human MDA-MB-231 cells assessed as ATM activation by measuring increase in phosphorylation of ATM at serine 1981 residue at 6 uM measured after 24 hrs by immunoblot analysis. The assay is classed as cell-based. Particulars: filed as activator. The method in brief: (§1)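 DMSO or 6 µM for 24 h. 250 µg of lysate run on 4-12% SDS-PAGE, blot probed with anti-pATM Ser1981 (1:500), then anti-mouse HRP secondary with ECL detection. GAPDH reprobe as control. Triplicate experiments.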

In assay [5] the test system is Cellular tumor antigen p53 (Homo sapiens), P04637 [R273H]. The assay is described as follows: Reactivation of transactivation function to p53 R273H mutant in human MDA-MB-468 cells assessed as ATM activation by measuring increase in phosphorylation of ATM at serine 1981 residue at 6 uM measured after 24 hrs by immunoblot analysis. The assay is classed as cell-based. Particulars: filed as activator. The method in brief:
as §1
In general terms: A western blot detects proteins with antibodies after separation by electrophoresis.

The structures appear in SMILES notation. Activity calls are given as the source filed them. The rule behind the calls is not given here.

On to `S=C=NCCCC12CC3CC(CC(C3)C1)C2`, for which the inhibition result in assay [1] was “inactive”. For the same molecule, the Activity in assay [2] is 53.2%; in assay [3], 24.3%. The outcome in assay [4] and in assay [5] was Active.

The record behind these values is ChEMBL document CHEMBL5038582, “Adamantyl Isothiocyanates as Mutant p53 Rescuing Agents and Their Structure-Activity Relationships” (J Med Chem, 2021).
